This excerpt belongs to a sample that is enriched for hits.
D1 mod = D1 CRE-luciferase signal change, two-sided – cell-based, HEK293 D1, dopamine EC30, D1 allosteric modulator project, primary screen. D(1A) dopamine receptor (Homo sapiens), P21728. dopamine EC30 potentiation; actives deviate in either direction. B-score at 10 µM. actives 5.9% (n = 58,000). AID 641, 2007;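 active means luminescence count or its row- and column-corrected plate score outside the 99.7% band of the plate's sample wells, on either side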
Target sequence (P21728 whole entry, looked up): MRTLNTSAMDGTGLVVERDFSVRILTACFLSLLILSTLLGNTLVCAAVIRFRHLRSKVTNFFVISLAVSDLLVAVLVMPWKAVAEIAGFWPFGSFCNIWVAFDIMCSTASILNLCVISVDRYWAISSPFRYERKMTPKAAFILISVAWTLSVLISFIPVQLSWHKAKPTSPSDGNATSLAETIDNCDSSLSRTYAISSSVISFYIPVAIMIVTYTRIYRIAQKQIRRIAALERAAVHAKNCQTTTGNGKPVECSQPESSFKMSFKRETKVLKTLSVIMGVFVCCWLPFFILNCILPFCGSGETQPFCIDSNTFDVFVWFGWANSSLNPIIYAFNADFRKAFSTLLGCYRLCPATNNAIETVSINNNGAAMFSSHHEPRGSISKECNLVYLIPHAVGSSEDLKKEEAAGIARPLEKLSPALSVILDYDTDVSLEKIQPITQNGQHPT
hDAT+cocaine = changed hDAT dopamine uptake under cocaine IC80, either direction, primary screen, cocaine antagonist project, cell-based, LLC-PK1 hDAT, [14C]-dopamine uptake, MLSMR; LLC-PK1 hDAT cells, [14C]-dopamine uptake with cocaine IC80; actives deviate in either direction; actives 1.3% (n = 110,000); Sodium-dependent dopamine transporter (Homo sapiens), Q01959; B-score at 10 µM;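 active means Z score or B-score, a plate-position-corrected score, falls beyond the plate's 99.7% confidence bounds, in either direction; inactive means both scores lie inside the 99.7% bounds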
MMP-13 inhibitor = human MMP13 inhibitors, primary screen, biochemical, FRET peptide cleavage; MMP-13 fTHP FRET cleavage, Mca fluorescence; actives 0.07% (n = 65,000); inhibition, % at 4 µM; Collagenase 3 (Homo sapiens), P45452;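 active means inhibition above the mean of compound-free control plate wells plus 3 SD, cut at about 14% in these data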
AP complement = alternative complement pathway inhibitors, primary screen, biochemical, ELISA, human serum, orthogonally pooled compounds; LPS-coated ELISA, C3 deposition; tested in compound mixtures; AID 1235, 2008; actives 0.08% (n = 62,000); inhibition, % at 5 µM;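 active means inhibition above 30% in each of the two pooled mixtures holding the compound, so the lower value exceeds 30%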
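Test system: human serum complement alternative pathway, C3 deposition onto LPS / Medium: Mg2+-EGTA GVB++ buffer containing human serum at 1:15 dilution / Probe or stimulus: Plate-bound LPS / Times: 1 h at 37 °C / Signal: ELISA with HRP anti-human C3 antibody, TMB substrate, absorbance 450 nm / Measure: percent inhibition / Repeats: two pool placements per compound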
Candida biofilm = clotrimazole potentiators killing Candida biofilms, primary screen, with clotrimazole, Alamar Blue. inhibition, % at 6 µM. C. albicans biofilm + clotrimazole. actives 0.14% (n = 85,000);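 active means inhibition above 20%; inactive means inhibition below 20%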;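 further: preformed 24 hr biofilms exposed to compound for 48 hr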
Hits are given with their value; 0 = inactive; - = not tested or not shown.

SMILES	D1 mod	hDAT+cocaine	MMP-13 inhibitor	AP complement	Candida biofilm
Cc1nc2ccc(NC(=O)c3ccc(F)c(S(=O)(=O)N4CCOCC4)c3)cc2s1	-	0	-	-	0
O=c1c2cc(N3CCOCC3)ccc2[nH]c(=S)n1CCCN1CCN(c2ccccc2F)CC1	-6.7	0	0	0	-
O=C(OCc1cc(=O)n2c(n1)sc1ccccc12)c1ccc2c(=O)n3c(nc2c1)CCC3	4.2	0	0	0	0
C=CCNc1cccc(Br)c1	-	0	-	-	-
O=C(Cc1ccccc1)Nc1ccc(C(=O)O)cc1	0	0	0	0	0
O=C(Nc1scc(-c2ccccc2)c1C(=O)O)c1ccco1	0	0	0	0	0
N#CCC1c2ccccc2CCN1C(=O)Nc1ccc(Cl)cc1 (stereo unspecified)	-	-3.2	-	-	-
Cc1ccc(C)c(N(CC(=O)NCCC2=CCCCC2)S(C)(=O)=O)c1	-	0	-	-	0
COc1ccc(S(=O)(=O)N2CCOCC2)cc1C(C)C	0	0	0	0	0
COc1ccc([C@@]2(O)c3c(ccc(CC=C(C)C)c3O)NC(=O)[C@@H]2OC)cc1	-	0	-	-	-
O=C(O)Cn1c(-c2cscn2)nc2ccccc21	0	0	0	0	-
COc1ccc(C(=O)Nc2ccccc2NC(=O)c2ccco2)cc1OC	-	2.8	0	0	0
COc1ccc(CNC(=O)Nc2cccc(C)c2)cc1	0	0	0	0	0
CCOC(=O)c1ccc2ncc(C(=O)OCC)c(NCCN(C)C)c2c1	2.9	0	0	0	0
C=CCN1C(=O)C(Cc2ccc(OC)cc2)S/C1=N\N=C\c1cccs1 (stereo unspecified)	-	3	-	-	0
O=C1CC(N2CCN(c3cccc(C(F)(F)F)c3)CC2)C(=O)N1c1ccccc1F (stereo unspecified)	0	3.2	0	0	0
O=c1c2cc(N3CCOCC3)ccc2[nH]c(=S)n1CCCN1CCCCCC1	0	0	0	0	0
Cn1c(=O)c(=O)n(C)c2cc(S(=O)(=O)Nc3ccc4c(c3)OCCO4)ccc21	-5.71	0	0	0	0
COC(=O)c1ccc(CSc2nc3scc(-c4cccs4)c3c(=O)[nH]2)o1	0	0	17.1	0	0
CN1CCCC(n2nc(Cc3ccc(Cl)cc3)c3ccccc3c2=O)CC1 (stereo unspecified)	-	0	-	-	-
COc1cc(NC(=O)c2cc3c(C)nc4ccccc4c3o2)cc(OC)c1OC	-4.59	0	0	0	0
CCOc1ccc(OCc2cccc(C(=O)N3CCCC3)c2)cc1	-3.9	0	0	0	0
Cc1cccc(NC(=O)c2cc(-c3ccco3)nc3ccccc23)n1	-3.7	0	0	0	0
C=CCn1c(=O)c2ccccc2n2c(SCc3cc(=O)n4ccsc4n3)nnc12	0	2.8	0	0	0
Cn1c(=O)cc(OCCCC(=O)NCc2ccccn2)c2ccccc21	0	0	0	0	0
SMILES	D1 mod	hDAT+cocaine	MMP-13 inhibitor	AP complement	Candida biofilm
Nc1nc2ccc(Oc3ccccc3)cc2s1	-4.54	0	0	0	0
C=CCN1C=CC(=C/C=C(/C#N)C(=O)OCC)C=C1	-	-2.6	-	-	0
Cn1c(=O)[nH]c(=O)c2c1nc(Sc1nc3ccccc3s1)n2Cc1ccccc1	3.96	0	0	0	0
CSc1nsc(/C=C/Nc2ccc(Cl)cc2)c1C#N	-	2.6	-	-	-
C=CCn1c(CCC(=O)Nc2ccc(C)c(Cl)c2)nnc1SCC(=O)Nc1ccccc1C	-	0	-	-	-
CCOc1ccc(-n2cc(C(=O)N3CCCCCC3)c3cc(OC)c(OC)cc3c2=O)cc1	0	2.9	0	0	-
Fc1cccc(-c2cc3nc4c(c(N5CCC6(CC5)OCCO6)n3n2)CCCC4)c1	0	0	0	0	0
Cc1ccc(-c2nnc(NC3CCCCC3)c3ccccc23)cc1S(=O)(=O)N1CCN(C)CC1	-	1.9	-	-	0
CCOC(=O)CSc1nnc(-c2cccs2)n1-c1ccccc1	0	0	0	0	0
Cc1ccc2[nH]c3c(NCc4ccco4)ncnc3c2c1	-3.6	0	0	0	0
C=CCn1c(=O)c2ccccc2n2c(SCC(=O)c3ccccc3)nnc12	0	0	0	0	0

Source: PubChem BioAssay (several laboratories)
